The source made the active and inactive calls. The rule behind the calls is not given here.
Columns and labels:
Mus musculus [1] = species: Mus musculus; assay: Effect on AMPK phosphorylation in wild type LKB1+/+ mouse longus muscle tissue at 2 mM uM by Western blot; type: tissue-based
Outline: (§1)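 EDL muscle from fasted LKB1+/+ or muscle-LKB1−/− mice, incubated 1 hr at 37°C in KRB pH 7.4 with 2 mM pyruvate, gassed 95% O2/5% CO2, with 2 mM AICAR. Lysates immunoblotted with phospho-Thr172 AMPK and phospho-ACC antibodies; ECL bands quantified by CCD imaging.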

HeLa [2] = assay: Effect on AMPK phosphorylation in HeLa cells at 100 uM after 1 hr by immunoprecipitate kinase assay
HeLa [3] = assay: Effect on AMPK activation in HeLa cells at 100 uM after 1 hr by immunoprecipitate kinase assay; type: cell-based
Outline: (§2)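 HeLa cells (MEM, 10% FBS, NEAA, penicillin/streptomycin) given 100 µM compound for 1 hr, with or without STO-609 (10 µg/ml) for 1 hr beforehand. Lysates in ice-cold NP-40 buffer; AMPK activity by immunoprecipitate kinase assay and Thr-172 phosphorylation by Western blot. Means ± SEM of duplicates, representative of 2 or more experiments.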

HeLa [4] = assay: Reduction of acetyl-CoA carboxylase phosphorylation in HeLa cells at 100 uM after 1 hr in presence of STO-609 by densitometry; type: cell-based
Outline: (§3)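 HeLa cells exposed to 100 µM compound for 1 hr, with or without a 1 hr pretreatment with STO-609 (10 µg/ml). Lysates Western blotted for phospho-ACC, quantified by densitometry in arbitrary units. Means ± SEM of duplicates; 2 or more experiments.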

[5] = target: Serine/threonine-protein kinase pim-1 (Homo sapiens) (UniProt P11309); assay: Inhibition of PIM1 at 10 uM
Chain of Serine/threonine-protein kinase pim-1 (Homo sapiens) (P11309 whole entry, looked up): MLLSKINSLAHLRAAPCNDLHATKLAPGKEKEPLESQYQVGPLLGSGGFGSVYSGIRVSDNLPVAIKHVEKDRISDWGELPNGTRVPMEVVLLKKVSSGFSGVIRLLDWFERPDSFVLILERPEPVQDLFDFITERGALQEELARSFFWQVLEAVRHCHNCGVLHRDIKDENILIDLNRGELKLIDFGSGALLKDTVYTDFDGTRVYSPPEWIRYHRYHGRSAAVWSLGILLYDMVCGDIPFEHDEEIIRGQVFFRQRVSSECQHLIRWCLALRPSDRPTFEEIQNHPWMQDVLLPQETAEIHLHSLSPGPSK
Outline: (§4)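 Single-concentration selectivity screen at 10 µM across a 76-protein-kinase panel, assayed per earlier methods. Duplicate assays; activity expressed as % of no-compound control ± standard deviation.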

Mus musculus [6] = species: Mus musculus; assay: Effect on AMPK phosphorylation in wild type LKB1+/+ mouse longus muscle tissue at 100 uM by Western blot; type: tissue-based
Outline: (§5)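 Extensor digitorum longus from overnight-fasted LKB1+/+ or muscle-specific LKB1−/− mice, mounted and incubated 1 hr at 37°C in KRB (pH 7.4, 2 mM pyruvate, gassed 95% O2/5% CO2) with compound (stock in DMSO); controls 0.1% DMSO. Muscles snap-frozen; lysates Western blotted for pT172 AMPK and pACC.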

Rattus norvegicus [7] = species: Rattus norvegicus; assay: Effect on interaction between rat GST fused AMPK glycogen binding domain and glycogen at 0.5 uM
Outline: (§6)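 β1 glycogen-binding domain (residues 65-182) fused to GST, expressed in E. coli BL21 and glutathione-purified. 2 µg incubated with bovine liver glycogen coupled to Sepharose in 50 mM Tris-HCl pH 7.5, 150 mM NaCl with compound. Load, supernatant and pellet anti-GST immunoblotted on infrared imager.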

Mus musculus [8] = species: Mus musculus; assay: Effect on acetyl-CoA carboxylase phosphorylation in wild type LKB1+/+ mouse longus muscle tissue at 2 mM uM by Western blot; type: tissue-based; outline: as §1
Mus musculus [9] = species: Mus musculus; assay: Effect on acetyl-CoA carboxylase phosphorylation in mouse embryonic fibroblasts expressing AMPK-alpha1+/+alpha2+/+ at 100 uM upto1 hrs by Western blot
Mus musculus [10] = species: Mus musculus; assay: Effect on AMPK phosphorylation in LKB1-/- mouse longus muscle tissue at 2 mM uM by Western blot; type: tissue-based; outline: as §1
Mus musculus [11] = species: Mus musculus; assay: Increase in acetyl-CoA carboxylase phosphorylation in TAK1-/- mouse embryonic fibroblast at 100 uM after 1 hr by densitometry
Outline: (§7)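 TAK1+/+ and TAK1−/− MEFs treated with 100 µM compound for 1 hr; lysates Western blotted and ACC phosphorylation quantified by densitometry in arbitrary units. Means ± SEM of duplicates, representative of 2 or more experiments.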

Mus musculus [12] = species: Mus musculus; assay: Effect on acetyl-CoA carboxylase phosphorylation in LKB1-/-mouse longus muscle tissue at 2 mM uM by Western blot; type: tissue-based; outline: as §1
HeLa [13] = assay: Reduction of AMPK phosphorylation in HeLa cells at 100 uM after 1 hr in presence of STO-609 by immunoprecipitate kinase assay; type: cell-based; outline: as §2
Rattus norvegicus [14] = species: Rattus norvegicus; assay: Effect on interaction between rat GST fused AMPK glycogen binding domain and glycogen at 5 uM; outline: as §6
Mus musculus [15] = species: Mus musculus; assay: Effect on acetyl-CoA carboxylase phosphorylation in mouse embryonic fibroblasts expressing AMPK-alpha1+/+alpha2+/+ upto 300 uM by Western blot
Outline: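 MEFs from AMPKα1+/+/α2+/+ mice (DMEM, 10% FBS, NEAA, 1 mM pyruvate, antibiotics) given compound at graded concentrations up to 300 µM for 1 h. Lysates Western blotted for phospho- and total ACC, quantified by densitometry (arbitrary units). Means ± SEM of duplicates, representative of 2 or more experiments.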

Mus musculus [16] = species: Mus musculus; assay: Effect on acetyl-CoA carboxylase phosphorylation in mouse embryonic fibroblasts expressing AMPK-alpha1+/+alpha2+/+ at 100 uM after 15 mins by Western blot
HeLa [17] = assay: Effect on AMPK phosphorylation in HeLa cells at 100 uM after 1 hr by immunoprecipitate kinase assay; type: cell-based; outline: as §2
Mus musculus [18] = species: Mus musculus; assay: Effect on acetyl-CoA carboxylase phosphorylation in LKB1-/-mouse longus muscle tissue at 100 uM by Western blot; type: tissue-based; outline: as §5
[19] = target: 5'-AMP-activated protein kinase catalytic subunit alpha-1 (Rattus norvegicus) (UniProt P54645); assay: Effect on GST fused rat AMPKalpha1 (1-333) kinase activation in presence of recombinant CaMKKbeta by Western blot
Chain of 5'-AMP-activated protein kinase catalytic subunit alpha-1 (Rattus norvegicus) (P54645 whole entry, the tested form may be a part): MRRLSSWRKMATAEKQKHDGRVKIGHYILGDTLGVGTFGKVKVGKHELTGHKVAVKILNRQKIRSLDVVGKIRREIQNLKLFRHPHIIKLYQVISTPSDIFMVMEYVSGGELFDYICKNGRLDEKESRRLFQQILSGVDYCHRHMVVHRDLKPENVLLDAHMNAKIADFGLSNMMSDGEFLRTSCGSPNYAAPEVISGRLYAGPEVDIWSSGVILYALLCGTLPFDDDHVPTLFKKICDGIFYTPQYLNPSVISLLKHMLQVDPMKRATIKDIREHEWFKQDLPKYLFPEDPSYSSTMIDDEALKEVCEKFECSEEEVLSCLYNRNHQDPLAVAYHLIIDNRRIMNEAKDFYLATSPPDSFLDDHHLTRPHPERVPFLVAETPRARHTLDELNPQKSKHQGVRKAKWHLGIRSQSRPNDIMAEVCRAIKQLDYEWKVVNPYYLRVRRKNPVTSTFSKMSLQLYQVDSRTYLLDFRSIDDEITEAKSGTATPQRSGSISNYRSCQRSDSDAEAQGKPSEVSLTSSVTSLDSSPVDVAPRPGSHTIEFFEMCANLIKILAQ
Outline: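 GST fusions of rat AMPKα1 kinase domain, with or without the autoinhibitory region, made in bacteria and glutathione-Sepharose purified. Pre-incubated with MgATP with or without recombinant human CaMKKβ to phosphorylate Thr-172. Activity then measured with or without 1 µM compound, or samples Western blotted with anti-GST and anti-pT172.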

Rattus norvegicus [20] = species: Rattus norvegicus; assay: Protection against dephosphorylation of rat AMPK incubated with protein phosphatase 2Calpha at 1 uM in presence of magnesium
Outline: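 Purified rat liver AMPK incubated with recombinant protein phosphatase-2Cα (9 ng) plus 5 mM MgCl2 with or without 1 µM compound; remaining AMPK activity measured. Controls lacked Mg2+ or added 200 µM AMP.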

Hepatocyte = assay: Effect on acetyl-CoA carboxylase phosphorylation in wild type AMPK expressing mouse AMPK-alpha1+/+alpha2+/+ primary hepatocytes upto 200 uM after 4 hrs by Western blot; type: cell-based
Outline: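 Primary hepatocytes from AMPKα1+/+α2+/+ mice exposed to compound concentrations up to 200 µM for 4 hr. Lysates immunoblotted with phosphospecific and total ACC antibodies.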

[21] = target: 5'-AMP-activated protein kinase catalytic subunit alpha-1 (Rattus norvegicus) (UniProt P54645); assay: Activation of rat AMPK alpha-1-alpha-2beta-1-gamma-1 kinase upto 5 uM in presence of saturating concentration of 200 uM AMP
[22] = target: Serine/threonine-protein kinase pim-3 (Homo sapiens) (UniProt Q86V86); assay: Inhibition of PIM3 at 10 uM; outline: as §4
Mus musculus [23] = species: Mus musculus; assay: Increase in acetyl-CoA carboxylase phosphorylation in TAK1+/+ mouse embryonic fibroblast at 100 uM after 1 hr by densitometry; outline: as §7
HeLa [24] = assay: Effect on acetyl-CoA carboxylase phosphorylation in HeLa cells at 100 uM after 1 hr by densitometry; type: cell-based; outline: as §3
Mus musculus [25] = species: Mus musculus; assay: Effect on AMPK phosphorylation in LKB1-/- mouse longus muscle tissue at 100 uM by Western blot; type: tissue-based; outline: as §5
HeLa [26] = assay: Reduction of AMPK activation in HeLa cells at 100 uM after 1 hr in presence of STO-609 by immunoprecipitate kinase assay; type: cell-based; outline: as §2
Mus musculus [27] = species: Mus musculus; assay: Effect on acetyl-CoA carboxylase phosphorylation in wild type LKB1+/+ mouse longus muscle tissue at 100 uM by Western blot; type: tissue-based; outline: as §5
Rattus norvegicus [28] = species: Rattus norvegicus; assay: Effect on GST fused rat AMPKalpha1 T172D mutant kinase
Mus musculus [29] = species: Mus musculus; assay: Effect on acetyl-CoA carboxylase phosphorylation in mouse embryonic fibroblasts expressing AMPK-alpha1+/+alpha2+/+ upto 300 uM after 4 hrs by Western blot
HeLa [30] = assay: Effect on AMPK activation in HeLa cells at 1 uM after 5 mins by immunoprecipitate kinase assay; type: cell-based
Outline: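 HeLa cells grown in Minimum Essential Eagle's Medium with 10% FBS, NEAA, penicillin and streptomycin. Cells were exposed for 5 min, with or without 1 h pretreatment with STO-609 (10 µg/ml). They were lysed in ice-cold NP-40 buffer, and AMPK activity was measured by immunoprecipitate kinase assay. Means ± SEM of duplicates, representative of 2 or more experiments.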

HeLa [31] = assay: Effect on acetyl-CoA carboxylase phosphorylation in HeLa cells at 1 uM after 5 mins by densitometry; type: cell-based
Outline: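 HeLa cells grown in MEM with 10% FBS, NEAA and antibiotics. Cells were exposed for 5 min, with or without 1 h STO-609 (10 µg/ml) pretreatment, then lysed in NP-40 buffer. Lysates (10-30 µg protein) were Western blotted for phospho-ACC with ECL detection, and densitometry was given in arbitrary units. Means ± SEM of duplicates, representative of 2 or more experiments.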

For `N#Cc1c(O)c2c(-c3ccc(-c4ccccc4O)cc3)csc2[nH]c1=O`, the Activity (Mus musculus [1]) was “Active”, the Activity (HeLa [2]) was “Active” and the Activity (HeLa [3]) was “Active”. For the same compound, the Activity (HeLa [4]) was “Active”, the inhibition [5] was greater than 50% and the Activity (Mus musculus [6]) was “Active”. For the same compound, the Activity (Rattus norvegicus [7]) was “inactive”, the Activity (Mus musculus [8]) was “Active” and the Activity (Mus musculus [9]) was “Active”. For the same compound, the Activity (Mus musculus [10]) was “inactive”, the Activity (Mus musculus [11]) was “Active” and the Activity (Mus musculus [12]) was “inactive”. The Activity (HeLa [13]) was “Active”, the Activity (Rattus norvegicus [14]) was “inactive” and the Activity (Mus musculus [15]) was “Active”. The Activity (Mus musculus [16]) was “Active”, the Activity (HeLa [17]) was “Active” and the Activity (Mus musculus [18]) was “inactive”. For the same compound, the Activity [19] was “inactive”, the Activity (Rattus norvegicus [20]) was “Active” and the Activity (Hepatocyte) was “Active”. For the same compound, the Activity [21] was 1.4, the inhibition [22] was greater than 50% and the Activity (Mus musculus [23]) was “Active”. For the same compound, the Activity (HeLa [24]) was “Active”, the Activity (Mus musculus [25]) was “inactive” and the Activity (HeLa [26]) was “Active”. For the same compound, the Activity (Mus musculus [27]) was “Active” and the Activity (Rattus norvegicus [28]) was “inactive”.
With `NC(=O)c1ncn([C@@H]2O[C@H](COP(=O)(O)O)[C@@H](O)[C@H]2O)c1N` the Activity (Mus musculus [29]) was “Active”.
With `CC(O)[C@]1(C)CC[C@H]([C@]2(C)CC[C@@H](C[C@H](O)[C@H](C)[C@H](O)[C@H](C)/C=C/C[C@@H](C)C[C@@H](C)/C(O)=C/C(=O)[C@@H](C)C[C@@H](C)C[C@H](C)CCC(=O)O)O2)O1` (single isomer, unassigned) the Activity (HeLa [30]) was “Active” and the Activity (HeLa [31]) was “Active”.

From ChEMBL document CHEMBL1156515
